≈ marks a conversion by molar mass, not a printed value.

Assay type in all cases: functional
Experiment [1] has as its system Escherichia coli. As to the kind of experiment: Antibacterial activity against Escherichia coli ATCC 25922 after 16-20 hrs by microdilution broth method. The method, boiled down:
(§1)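 CLSI broth microdilution with test agents as hydrochloride salts (HPLC purity over 98%), twofold dilutions in 96-well trays. Actively growing broth cultures were diluted to McFarland 0.5 for the inoculum. Trays were covered and incubated at 37 °C for 16–20 h. MIC (µg/mL) was the lowest concentration without visible growth; triplicate runs.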
On the technique in general: In broth dilution the organism is exposed to a series of concentrations in liquid medium.

The subject of experiment [2] is Escherichia coli. As to the kind of experiment: Antibacterial activity against Escherichia coli ATCC 35218 after 16-20 hrs by microdilution broth method. In short, it runs like this: as §1
Experiment [3] concerns Staphylococcus aureus. Briefly: Antibacterial activity against Staphylococcus aureus ATCC 29213 after 16-20 hrs by microdilution broth method. In short, it runs like this: as §1
Experiment [4] concerns Staphylococcus aureus. As to the kind of experiment: Antibacterial activity against methicillin-resistant Staphylococcus aureus ATCC 33591 after 16-20 hrs by microdilution broth method. In short, it runs like this:
(§2)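 CLSI broth microdilution on hydrochloride salts (HPLC purity over 98%). Actively growing broth cultures were adjusted to McFarland 0.5 and added to 2-fold drug dilutions to give a final inoculum of […]. Trays were covered and incubated at 37 °C for 16–20 h. MIC ([…]) was taken as the lowest concentration preventing visible growth. Tests were run in triplicate.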

Experiment [5] has as its system Staphylococcus epidermidis. As to the kind of experiment: Antibacterial activity against Staphylococcus epidermidis ATCC 12228 after 16-20 hrs by microdilution broth method. In short, it runs like this:
as §1

Experiment [6] concerns Staphylococcus epidermidis. As to the kind of experiment: Antibacterial activity against methicillin-resistant isolate Staphylococcus epidermidis 08-18 after 16-20 hrs by microdilution broth method. The method, boiled down:
as §2

Experiment [7] has as its system Staphylococcus epidermidis. As to the kind of experiment: Antibacterial activity against Staphylococcus epidermidis 07-9 clinical isolate expressing APH(30)-IIIa after 16-20 hrs by microdilution broth method. In short, it runs like this: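 Clinical isolate from a Beijing Friendship Hospital patient (2007), with aph(3′)-IIIa confirmed by PCR. CLSI broth microdilution with hydrochloride salts in twofold dilutions, inoculum from actively growing culture at McFarland 0.5, 37 °C for 16–20 h in covered trays. MIC (µg/mL) was the lowest concentration inhibiting visible growth; triplicate runs.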

In another experiment the test system is Klebsiella pneumoniae. Briefly: Antibacterial activity against Klebsiella pneumoniae ATCC 700603 after 16-20 hrs by microdilution broth method. The method, boiled down:
as §1

The next experiment relates to Pseudomonas aeruginosa. As to the kind of experiment: Antibacterial activity against Pseudomonas aeruginosa ATCC 27853 after 16-20 hrs by microdilution broth method. The method, boiled down: as §1
A further experiment has as its system Enterococcus faecalis. Briefly: Antibacterial activity against Enterococcus faecalis ATCC 29212 after 16-20 hrs by microdilution broth method. The method, boiled down: as §1
For experiment [8], the system named is Escherichia coli. As to the kind of experiment: Antibacterial activity against Escherichia coli BL21 expressing pET29a engineering strain expressing APH(30)-Ia after 16-20 hrs by microdilution broth method. In short, it runs like this:
as §2

Another experiment deals with Mortierella alpina. As to the kind of experiment: Antibacterial activity against Mortierella alpina ATCC 32221 after 16-20 hrs by microdilution broth method.

Turning to `NC[C@H]1O[C@H](O[C@H]2[C@H](O)[C@@H](O[C@H]3O[C@H](CO)[C@@H](O)[C@H](N)[C@H]3O)[C@H](N)C[C@@H]2N)[C@H](N)[C@@H](O)[C@@H]1O` [BEKANAMYCIN], the minimal inhibitory concentration (MIC) was 4 mg/L (≈ 8.27 µM) against Escherichia coli [1]; 4 mg/L (≈ 8.27 µM) with Escherichia coli [2]; 1 mg/L (≈ 2.07 µM) in the experiment with Staphylococcus aureus [3]; above 128 mg/L with Staphylococcus aureus [4]; 0.25 mg/L (≈ 0.517 µM) in experiment [5]; 32 mg/L (≈ 66.2 µM) in experiment [6]. Also, the MIC in [7] is above 128 mg/L; in the experiment with Klebsiella pneumoniae it was 16 mg/L (≈ 33.1 µM); with Pseudomonas aeruginosa, 64 mg/L (≈ 132 µM); in the experiment on Enterococcus faecalis it was 64 mg/L (≈ 132 µM); with Escherichia coli [8], 64 mg/L (≈ 132 µM); with Mortierella alpina, above 128 mg/L.

On to `NC[C@@H]1O[C@@H](O[C@H]2[C@H](O)[C@@H](O[C@H]3O[C@H](CO)[C@@H](O)[C@H](N)[C@H]3O)[C@H](N)C[C@@H]2N)[C@@H](O)[C@H](O)[C@H]1O` [KANAMYCIN A], for which the MIC against Escherichia coli [1] is 2 mg/L (≈ 4.13 µM); in the experiment with Escherichia coli [2], 4 mg/L (≈ 8.26 µM); against Staphylococcus aureus [3] it was 2 mg/L (≈ 4.13 µM); in the experiment on Staphylococcus aureus [4], 128 mg/L (≈ 264 µM); in [5], 1 mg/L (≈ 2.06 µM); in [6], 8 mg/L (≈ 16.5 µM). The MIC was above 128 mg/L in experiment [7]; 64 mg/L (≈ 132 µM) against Klebsiella pneumoniae; above 128 mg/L in the experiment with Pseudomonas aeruginosa; 64 mg/L (≈ 132 µM) against Enterococcus faecalis; above 128 mg/L with Escherichia coli [8]; above 128 mg/L against Mortierella alpina.

As to `CC(=O)N[C@H]1[C@H](O)[C@@H](N)[C@@H](O[C@H]2[C@H](O)[C@@H](O[C@H]3O[C@H](CO)[C@@H](O)[C@H](N)[C@H]3O)[C@H](N)C[C@@H]2N)O[C@@H]1CN`, the minimum inhibitory concentration (MIC) came to 2 mg/L (≈ 3.81 µM) with Escherichia coli [1]; 8 mg/L (≈ 15.3 µM) against Escherichia coli [2]; 2 mg/L (≈ 3.81 µM) in the experiment on Staphylococcus aureus [3]; 16 mg/L (≈ 30.5 µM) in the experiment with Staphylococcus aureus [4]; 0.5 mg/L (≈ 0.953 µM) in [5]; 2 mg/L (≈ 3.81 µM) in [6]. For the same molecule, the MIC in experiment [7] is above 128 mg/L; against Klebsiella pneumoniae, 2 mg/L (≈ 3.81 µM); against Pseudomonas aeruginosa, 4 mg/L (≈ 7.63 µM); in the experiment with Enterococcus faecalis it was above 128 mg/L; with Escherichia coli [8] it was 128 mg/L (≈ 244 µM); in the experiment on Mortierella alpina, above 128 mg/L.

With `NC[C@H]1O[C@H](O[C@H]2[C@H](O)[C@@H](O[C@H]3O[C@H](CO)[C@@H](O)[C@H](N)[C@H]3O)[C@H](N)C[C@@H]2N)[C@H](N)[C@@H](O)[C@@H]1NC(=O)C1CCNCC1`, the minimal inhibitory concentration (MIC) turned out to be 2 mg/L (≈ 3.37 µM) in the experiment with Escherichia coli [1]; 2 mg/L (≈ 3.37 µM) with Escherichia coli [2]; 1 mg/L (≈ 1.68 µM) with Staphylococcus aureus [3]; 2 mg/L (≈ 3.37 µM) against Staphylococcus aureus [4]; 0.25 mg/L (≈ 0.421 µM) in experiment [5]; 0.25 mg/L (≈ 0.421 µM) in [6]. Also, the minimum inhibitory concentration (MIC) in [7] was 128 mg/L (≈ 216 µM); with Klebsiella pneumoniae it was 8 mg/L (≈ 13.5 µM); with Pseudomonas aeruginosa it was 2 mg/L (≈ 3.37 µM); against Enterococcus faecalis, 128 mg/L (≈ 216 µM); with Escherichia coli [8] it was 4 mg/L (≈ 6.74 µM); against Mortierella alpina, above 128 mg/L.

Take `NC[C@H]1O[C@H](O[C@H]2[C@H](O)[C@@H](O[C@H]3O[C@H](CO)[C@@H](O)[C@H](N)[C@H]3O)[C@H](N)C[C@@H]2N)[C@H](N)[C@@H](O)[C@@H]1NC(=O)C1CCCCC1`: the minimal inhibitory concentration (MIC) with Escherichia coli [1] stood at 2 mg/L (≈ 3.37 µM); with Escherichia coli [2] it was 2 mg/L (≈ 3.37 µM); against Staphylococcus aureus [3], 1 mg/L (≈ 1.69 µM); in the experiment with Staphylococcus aureus [4] it was 4 mg/L (≈ 6.75 µM); in experiment [5], 0.25 mg/L (≈ 0.422 µM); in experiment [6] it was 1 mg/L (≈ 1.69 µM). Also, the minimum inhibitory concentration (MIC) in experiment [7] is above 128 mg/L; against Klebsiella pneumoniae it was 32 mg/L (≈ 54 µM); in the experiment on Pseudomonas aeruginosa it was 8 mg/L (≈ 13.5 µM); against Enterococcus faecalis, 64 mg/L (≈ 108 µM); in the experiment on Escherichia coli [8] it was 64 mg/L (≈ 108 µM); in the experiment on Mortierella alpina it was above 128 mg/L.

`NCCCC(=O)N[C@H]1[C@H](O)[C@@H](N)[C@@H](O[C@H]2[C@H](O)[C@@H](O[C@H]3O[C@H](CO)[C@@H](O)[C@H](N)[C@H]3O)[C@H](N)C[C@@H]2N)O[C@@H]1CN`: the MIC against Escherichia coli [1] is 1 mg/L (≈ 1.76 µM); against Escherichia coli [2] it was 1 mg/L (≈ 1.76 µM); against Staphylococcus aureus [3], 0.25 mg/L (≈ 0.44 µM); in the experiment with Staphylococcus aureus [4], 2 mg/L (≈ 3.52 µM); in experiment [5] it was below 0.06 mg/L; in experiment [6], 0.25 mg/L (≈ 0.44 µM). In addition, the minimal inhibitory concentration (MIC) in [7] is 32 mg/L (≈ 56.4 µM); against Klebsiella pneumoniae, 1 mg/L (≈ 1.76 µM); against Pseudomonas aeruginosa, 0.5 mg/L (≈ 0.881 µM); in the experiment on Enterococcus faecalis, 32 mg/L (≈ 56.4 µM); with Escherichia coli [8] it was 8 mg/L (≈ 14.1 µM); in the experiment on Mortierella alpina, above 128 mg/L.

For `CN(C)[C@H]1[C@H](O)[C@@H](N)[C@@H](O[C@H]2[C@H](O)[C@@H](O[C@H]3O[C@H](CO)[C@@H](O)[C@H](N)[C@H]3O)[C@H](N)C[C@@H]2N)O[C@@H]1CN`, the MIC against Escherichia coli [1] was 128 mg/L (≈ 251 µM); with Escherichia coli [2], 64 mg/L (≈ 125 µM); in the experiment on Staphylococcus aureus [3], 32 mg/L (≈ 62.7 µM); against Staphylococcus aureus [4] it was above 128 mg/L; in experiment [5] it was 16 mg/L (≈ 31.3 µM); in experiment [6], 32 mg/L (≈ 62.7 µM). Also, the minimum inhibitory concentration (MIC) was above 128 mg/L in experiment [7]; 64 mg/L (≈ 125 µM) in the experiment on Klebsiella pneumoniae; above 128 mg/L against Pseudomonas aeruginosa; above 128 mg/L in the experiment on Enterococcus faecalis; above 128 mg/L against Escherichia coli [8]; above 128 mg/L against Mortierella alpina.

As to `Cc1ccccc1C(=O)NCC(=O)N[C@H]1[C@H](O)[C@@H](N)[C@@H](O[C@H]2[C@H](O)[C@@H](O[C@H]3O[C@H](CO)[C@@H](O)[C@H](N)[C@H]3O)[C@H](N)C[C@@H]2N)O[C@@H]1CN`, the minimum inhibitory concentration (MIC) against Escherichia coli [1] worked out at 4 mg/L (≈ 6.08 µM); against Escherichia coli [2] it was 4 mg/L (≈ 6.08 µM); against Staphylococcus aureus [3], 2 mg/L (≈ 3.04 µM); in the experiment on Staphylococcus aureus [4] it was 64 mg/L (≈ 97.3 µM); in experiment [5] it was 0.5 mg/L (≈ 0.76 µM); in experiment [6] it was 8 mg/L (≈ 12.2 µM). Also, the MIC in experiment [7] is above 128 mg/L; in the experiment with Klebsiella pneumoniae it was 64 mg/L (≈ 97.3 µM); in the experiment with Pseudomonas aeruginosa, 32 mg/L (≈ 48.7 µM); in the experiment with Enterococcus faecalis, 64 mg/L (≈ 97.3 µM); in the experiment with Escherichia coli [8] it was above 128 mg/L; in the experiment with Mortierella alpina, above 128 mg/L.

For orientation: MIC means the smallest concentration in the dilution series that meets the test's criterion for growth inhibition. Higher therefore signals a need for much substance.
